# According to ChEMBL document CHEMBL1134286, “Novel erythromycin derivatives with aryl groups tethered to the C-6 position are potent protein synthesis inhibitors and active against multidrug-resistant respiratory pathogens” (J Med Chem, 2001):
# What was measured:
# Staphylococcus aureus [1] = experiment: Minimum inhibitory concentration against Staphylococcus aureus A 5177 MLSB-i; type: functional
# Procedure, shortened: (§1)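 MICs were determined by agar dilution following National Committee for Clinical Laboratory Standards recommendations. Values are in µg/mL.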
# [2] = Minimum inhibitory concentration against Haemophilus influenzae DILL Amp-R; type: functional; procedure, shortened: as §1
# Streptococcus pneumoniae [3] = experiment: Minimum inhibitory concentration against Streptococcus pneumoniae 6303 (erythromycin susceptible strain); type: functional; procedure, shortened: as §1
# Streptococcus pneumoniae [4] = experiment: Minimum inhibitory concentration against Streptococcus pneumoniae ATCC 6303 Ery-S; type: functional; procedure, shortened: as §1
# [5] = Minimum inhibitory concentration against Streptococcus pneumoniae 5737 MLSB; type: functional; procedure, shortened: as §1
# Staphylococcus aureus [6] = experiment: Minimum inhibitory concentration against Staphylococcus aureus 10649 (erythromycin susceptible strain); type: functional; procedure, shortened: as §1
# Mus musculus [7] = species: Mus musculus; experiment: Mouse protection tests for effective dose against Streptococcus pneumoniae 6303 ((erythromycin susceptible strain)) infected mice; type: functional
# [8] = Minimum inhibitory concentration against Streptococcus pyogenes PIU2548 efflux; type: functional; procedure, shortened: as §1
# Staphylococcus aureus [9] = experiment: Minimum inhibitory concentration against Staphylococcus aureus A 5278 MLSB-c; type: functional; procedure, shortened: as §1
# [10] = Minimum inhibitory concentration against Streptococcus pyogenes 930MLSB; type: functional; procedure, shortened: as §1
# Staphylococcus aureus [11] = experiment: Minimum inhibitory concentration against Staphylococcus aureus ATCC 6538PEry-S; type: functional; conditions: ATCC 6538P; procedure, shortened: as §1
# [12] = Minimum inhibitory concentration against Streptococcus pyogenes EES 61 Ery-S; type: functional; procedure, shortened: as §1
# Streptococcus pneumoniae [13] = experiment: Minimum inhibitory concentration against Streptococcus pneumoniae 5649 efflux; type: functional; procedure, shortened: as §1
# Mus musculus [14] = species: Mus musculus; experiment: Mouse protection tests for effective dose against Staphylococcus aureus 10649 ((erythromycin susceptible strain)) infected mice; type: functional
# Streptococcus pneumoniae [15] = experiment: Cell free inhibiting activity against erythromycin-susceptible strain Streptococcus pneumoniae 5635 (Wild type ribosomes for transcription/translation assay); type: functional
# Procedure, shortened: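 Cell-free coupled transcription/translation assay using bacterial ribosome S-30 extracts. Wild-type ribosomes were isolated from the erythromycin-susceptible strain S. pneumoniae 5635. Inhibition is reported as IC50 (µM).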
# Streptococcus pneumoniae [16] = experiment: Cell free inhibiting activity against MLSB-resistant strain Streptococcus pneumoniae 1813 (methylated ribosomes for transcription/translation assay)
# Streptococcus pneumoniae [17] = experiment: Cell free inhibiting activity against erythromycin-susceptible strain Streptococcus pneumoniae 5635 (Wild type ribosomes for transcription/translation assay)
MIC (Staphylococcus aureus [1]),MIC [2],MIC (Streptococcus pneumoniae [3]),MIC (Streptococcus pneumoniae [4]),MIC [5],MIC (Staphylococcus aureus [6]),MIC [8],MIC (Staphylococcus aureus [9]),MIC [10],MIC (Staphylococcus aureus [11]),MIC [12],MIC (Streptococcus pneumoniae [13]),IC50 (Streptococcus pneumoniae [15]),IC50 (Streptococcus pneumoniae [16]),Compound,ED50 (Mus musculus [7]),ED50 (Mus musculus [14]),IC50 (Streptococcus pneumoniae [17])
0.1 µg/mL,4 µg/mL,0.03 µg/mL,0.03 µg/mL,64 µg/mL,0.1 µg/mL,0.25 µg/mL,> 100 µg/mL,64 µg/mL,0.1 µg/mL,0.03 µg/mL,0.25 µg/mL,–,–,CC[C@H]1OC(=O)[C@H](C)C(=O)[C@H](C)[C@@H](O[C@@H]2O[C@H](C)C[C@H](N(C)C)[C@H]2O)[C@](C)(OC/C=C/c2ccccc2)C[C@@H](C)C(=O)[C@H](C)[C@H]2NC(=O)O[C@@]21C,> 40 mg/kg,30.2 mg/kg,–
0.1 µg/mL,2 µg/mL,0.015 µg/mL,0.015 µg/mL,8 µg/mL,0.1 µg/mL,0.25 µg/mL,> 100 µg/mL,4 µg/mL,0.1 µg/mL,0.004 µg/mL,0.25 µg/mL,–,–,CC[C@H]1OC(=O)[C@H](C)C(=O)[C@H](C)[C@@H](O[C@@H]2O[C@H](C)C[C@H](N(C)C)[C@H]2O)[C@](C)(OCCCc2cnc3ccccc3c2)C[C@@H](C)C(=O)[C@H](C)[C@H]2NC(=O)O[C@@]21C,33 mg/kg,27.1 mg/kg,–
0.05 µg/mL,2 µg/mL,0.008 µg/mL,0.008 µg/mL,0.25 µg/mL,0.05 µg/mL,0.5 µg/mL,> 100 µg/mL,4 µg/mL,0.05 µg/mL,0.015 µg/mL,0.5 µg/mL,–,–,CC[C@H]1OC(=O)[C@H](C)C(=O)[C@H](C)[C@@H](O[C@@H]2O[C@H](C)C[C@H](N(C)C)[C@H]2O)[C@](C)(OC/C=C/c2cnc3ccncc3c2)C[C@@H](C)C(=O)[C@H](C)[C@H]2NC(=O)O[C@@]21C,> 50 mg/kg,12.5 mg/kg,–
0.2 µg/mL,16 µg/mL,0.03 µg/mL,0.03 µg/mL,16 µg/mL,0.2 µg/mL,0.1 µg/mL,> 100 µg/mL,100 µg/mL,0.2 µg/mL,0.2 µg/mL,0.25 µg/mL,–,–,CC[C@H]1OC(=O)[C@H](C)C(=O)[C@H](C)[C@@H](O[C@@H]2O[C@H](C)C[C@H](N(C)C)[C@H]2O)[C@](C)(OC/C=C/c2cnc3ccccc3c2)C[C@@H](C)C(=O)[C@H](C)[C@@H](O)[C@]1(C)O,> 40 mg/kg,27.2 mg/kg,–
0.05 µg/mL,4 µg/mL,0.06 µg/mL,0.06 µg/mL,128 µg/mL,0.05 µg/mL,2 µg/mL,> 100 µg/mL,16 µg/mL,0.05 µg/mL,0.06 µg/mL,1 µg/mL,–,–,CC[C@H]1OC(=O)[C@H](C)C(=O)[C@H](C)[C@@H](O[C@@H]2O[C@H](C)C[C@H](N(C)C)[C@H]2O)[C@](C)(OC/C=C/c2cnc3ccccc3c2)C[C@@H](C)C2=NCCN3C(=O)O[C@@]1(C)[C@H]3[C@H]2C,23.5 mg/kg,60.4 mg/kg,–
1.56 µg/mL,64 µg/mL,–,0.5 µg/mL,> 64 µg/mL,–,1 µg/mL,> 100 µg/mL,> 64 µg/mL,0.78 µg/mL,0.25 µg/mL,0.25 µg/mL,350 nM,> 500000 nM,C=CCO[C@]1(C)C[C@@H](C)C(=O)[C@H](C)[C@H]2NC(=O)O[C@]2(C)[C@@H](CC)OC(=O)[C@H](C)C(=O)[C@H](C)[C@H]1O[C@@H]1O[C@H](C)C[C@H](N(C)C)[C@H]1O,–,–,–
0.05 µg/mL,2 µg/mL,0.004 µg/mL,0.004 µg/mL,0.5 µg/mL,0.05 µg/mL,0.25 µg/mL,> 100 µg/mL,1 µg/mL,0.05 µg/mL,0.008 µg/mL,0.25 µg/mL,70 nM,150000 nM,CC[C@H]1OC(=O)[C@H](C)C(=O)[C@H](C)[C@@H](O[C@@H]2O[C@H](C)C[C@H](N(C)C)[C@H]2O)[C@](C)(OC/C=C/c2cnc3ccsc3c2)C[C@@H](C)C(=O)[C@H](C)[C@H]2NC(=O)O[C@@]21C,–,> 50 mg/kg,–
3.1 µg/mL,2 µg/mL,–,0.03 µg/mL,8 µg/mL,–,1 µg/mL,> 100 µg/mL,8 µg/mL,0.2 µg/mL,0.03 µg/mL,1 µg/mL,–,–,CC[C@H]1OC(=O)[C@H](C)[C@@H](O[C@H]2C[C@@](C)(OC)[C@@H](O)[C@H](C)O2)[C@H](C)[C@@H](O[C@@H]2O[C@H](C)C[C@H](N(C)C)[C@H]2O)[C@](C)(OC/C=C/c2cnc3ccccc3c2)C[C@@H](C)C(=O)[C@H](C)[C@H]2NC(=O)O[C@@]21C,–,–,–
3.1 µg/mL,32 µg/mL,–,0.25 µg/mL,> 128 µg/mL,–,4 µg/mL,> 100 µg/mL,> 128 µg/mL,3.1 µg/mL,0.25 µg/mL,0.5 µg/mL,–,–,CC[C@H]1OC(=O)[C@H](C)C(=O)[C@H](C)[C@@H](O[C@@H]2O[C@H](C)C[C@H](N(C)C)[C@H]2O)[C@](C)(OCCNCc2ccnc3ccccc23)C[C@@H](C)C(=O)[C@H](C)[C@@H](O)[C@]1(C)O,–,–,–
0.2 µg/mL,4 µg/mL,–,0.03 µg/mL,128 µg/mL,–,2 µg/mL,> 100 µg/mL,64 µg/mL,0.2 µg/mL,0.03 µg/mL,1 µg/mL,–,–,CC[C@H]1OC(=O)[C@H](C)C(=O)[C@H](C)[C@@H](O[C@@H]2O[C@H](C)C[C@H](N(C)C)[C@H]2O)[C@](C)(OC/C=C/c2ccnc3ccccc23)C[C@@H](C)C(=O)[C@H](C)[C@H]2NC(=O)O[C@@]21C,–,–,–
0.2 µg/mL,4 µg/mL,0.03 µg/mL,0.03 µg/mL,0.5 µg/mL,0.2 µg/mL,0.5 µg/mL,> 100 µg/mL,2 µg/mL,0.2 µg/mL,0.03 µg/mL,0.25 µg/mL,–,–,CC[C@H]1OC(=O)[C@H](C)C(=O)[C@H](C)[C@@H](O[C@@H]2O[C@H](C)C[C@H](N(C)C)[C@H]2O)[C@](C)(OC/C=C/c2ccc3ncncc3c2)C[C@@H](C)C(=O)[C@H](C)[C@H]2NC(=O)O[C@@]21C,40.3 mg/kg,9.2 mg/kg,–

Compound,MIC (Staphylococcus aureus [1]),MIC [2],MIC (Streptococcus pneumoniae [3]),MIC (Streptococcus pneumoniae [4]),MIC [5],MIC (Staphylococcus aureus [6]),MIC [8],MIC (Staphylococcus aureus [9]),MIC [10],MIC (Staphylococcus aureus [11]),MIC [12],MIC (Streptococcus pneumoniae [13]),IC50 (Streptococcus pneumoniae [15]),IC50 (Streptococcus pneumoniae [16]),ED50 (Mus musculus [7]),ED50 (Mus musculus [14]),IC50 (Streptococcus pneumoniae [17])
CC[C@H]1OC(=O)[C@H](C)C(=O)[C@H](C)[C@@H](O[C@@H]2O[C@H](C)C[C@H](N(C)C)[C@H]2O)[C@](C)(OCC=Cc2cnc3ccccc3c2)C[C@@H](C)C(=O)[C@H](C)[C@H]2NC(=O)O[C@@]21C [CETHROMYCIN],0.05 µg/mL,2 µg/mL,0.004 µg/mL,0.004 µg/mL,0.25 µg/mL,0.05 µg/mL,0.25 µg/mL,> 100 µg/mL,1 µg/mL,0.05 µg/mL,0.004 µg/mL,0.125 µg/mL,–,28000 nM,7.8 mg/kg,9.4 mg/kg,40 nM
CC[C@H]1OC(=O)[C@H](C)C(=O)[C@H](C)[C@@H](O[C@@H]2O[C@H](C)C[C@H](N(C)C)[C@H]2O)[C@](C)(OC)C[C@@H](C)C(=O)[C@H](C)[C@H]2N(CCCCn3cnc(-c4cccnc4)c3)C(=O)O[C@]12C [TELITHROMYCIN],–,–,0.004 µg/mL,–,–,0.1 µg/mL,–,–,–,–,–,–,–,–,34.1 mg/kg,12.5 mg/kg,–
